How the values were obtained:
[1] = no reference given; cited from earlier work
[2] = assay type: in vivo, human
How it was run: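 Joint semi-mechanistic fit of plasma data for the parent and two active metabolites, from healthy-volunteer single doses (20–160 mg) and patient q.d. dosing. Parent: two compartments, three absorption transit compartments. Metabolites: two and one compartments. An enzyme compartment's production follows Emax/EC50 on the molar sum, assuming equal molar potency. IIV is exponential, log-normal. BLOQ handled by modified M6.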

[3] = tested on: EGFRex20ins‐positive mNSCLC; details: 160 mg q.d., cited from earlier work
[4] = low‐fat or high‐fat meal compared with fasting; cited from earlier work
[5] = after single‐dose administration; cited from earlier work
[6] = cited from earlier work
[7] = Model-based simulations of exposure; design: species or system human; details: age 18–86 years, race, sex, body weight 37.3–132 kg, mild‐to‐moderate renal impairment, mild‐to‐moderate hepatic impairment
[8] = tested on: CYP3A; details: cited from earlier work
[9] = single oral dose radiolabeled mobocertinib 160 mg; cited from earlier work
[10] = final population PK model, untransformed parameter
[11] = platinum‐pretreated patients with EGFRex20ins‐positive mNSCLC

In the case of C=CC(=O)Nc1cc(Nc2ncc(C(=O)OC(C)C)c(-c3cn(C)c4ccccc34)n2)c(OC)cc1N(C)CCN(C)C [mobocertinib], the “Biopharmaceutics Classification System class” value [1] is listed as “Class 1”, the permeability [1] is listed as “high permeability” and the solubility [1] is listed as “highly soluble”. The “IIV CL/F” value [2, 10] was 49.6%, the “IIV Ka (interindividual variability)” value [2, 10] was 45.7% and the “IIV Vc/F” value [2, 10] was 48.7%. For the same molecule, the “Ka, absorption rate constant” value [2, 10] was 2.12 h⁻¹, the “Residual variability, additive error on log scale” value [2, 10] was 41.4% and the “Kenz, rate constant for enzyme synthesis/degradation” value ([2]; final population PK model, enzyme (auto-induction) compartment) was 0.00392 h⁻¹. For the same molecule, the “Emax, maximal induction effect” value ([2]; final population PK model, enzyme compartment, molar sum of the three moieties) was 0.781, the Vd/F ([2]; human, plasma, oral, Vss/F, apparent volume of distribution at steady state, geometric mean (%CV 38%), derived from the final population PK model) was 3510 L and the “median duration of response per IRC” value [3] was 17.5 months. For the same molecule, the median overall survival [3] was 24.0 months, the “confirmed objective response rate (ORR) per independent review committee (IRC)” value [3, 11] was 28% and the “confirmed objective response rate (ORR) per investigators” value [3, 11] was 35%. For the same molecule, the “food effect on molar sum AUC” value [4] was “no clinically meaningful differences”, the “mean half‐life” value [5] was 20 h and the “decrease of molar sum AUC0–∞” value ([6]; co‐administration with strong CYP3A inducer rifampin) was 95%. For the same molecule, the “increase of molar sum AUC0–∞ of mobocertinib, AP32960, and AP32914” value ([6]; co‐administration with strong CYP3A inhibitor itraconazole) was 527%, the “effect of covariates on mobocertinib PK” value [7] was “No clinically meaningful differences” and the “CYP3A substrate and inducer status (in vitro)” value [8] was “both substrates and inducers of CYP3A”. The “CYP3A inhibition and induction (in vitro)” value ([8]; ref data on file, Takeda Development Center Americas) was “inhibitors and inducers of CYP3A”, the “dose recovered in feces” value [9] was ~ 76% and the “dose recovered in urine” value [9] was 4%. The “percentage of administered dose recovered in feces as this moiety” value [9] was ~ 6% and the “percentage of administered dose recovered in urine as this moiety” value [9] was ~ 1%.
